Assay results reported in ChEMBL document CHEMBL1764974, “The discovery of phthalazinone-based human H1 and H3 single-ligand antagonists suitable for intranasal administration for the treatment of allergic rhinitis” (J Med Chem, 2011).

How the values were obtained:
Cytochrome P450 2D6 = Cytochrome P450 2D6 (Homo sapiens, UniProt P10635); assay: Inhibition of CYP2D6; type: ADME
[1] = Half life in CD rat at 3 mg/kg, po and 1 mg/kg, iv; type: ADME, organism-based; conditions: in vivo
Procedure, shortened: (§1)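 Male CD rats dosed 3.0 mg/kg po and 1.0 mg/kg iv, groups of 3 or 7 animals. Clearance, Vss, t1/2 and F are reported with ranges, and clearance is also expressed as % of liver blood flow.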

Histamine H4 receptor = Histamine H4 receptor (Homo sapiens, UniProt Q9H3N8); assay: Binding affinity to human histamine H4 receptor
[2] = Oral bioavailability in CD rat at 3 mg/kg; type: ADME, organism-based; conditions: in vivo; procedure, shortened: as §1
Liver microsomes [3] = assay: Metabolic stability in human liver microsomes; type: ADME, Microsome
Hepatocyte = assay: Metabolic stability in human hepatocytes; type: ADME, cell-based
[4] = molecular target: T1, Voltage-gated inwardly rectifying potassium channel KCNH2 (Homo sapiens, UniProt Q12809); assay: Inhibition of human ERG by patch clamp assay
[5] = molecular target: T2, Alpha-1A adrenergic receptor (Homo sapiens, UniProt P35348); assay: Binding affinity to human adrenergic alpha1A receptor expressed in rat intact fibroblasts
T2 sequence (P35348 whole entry): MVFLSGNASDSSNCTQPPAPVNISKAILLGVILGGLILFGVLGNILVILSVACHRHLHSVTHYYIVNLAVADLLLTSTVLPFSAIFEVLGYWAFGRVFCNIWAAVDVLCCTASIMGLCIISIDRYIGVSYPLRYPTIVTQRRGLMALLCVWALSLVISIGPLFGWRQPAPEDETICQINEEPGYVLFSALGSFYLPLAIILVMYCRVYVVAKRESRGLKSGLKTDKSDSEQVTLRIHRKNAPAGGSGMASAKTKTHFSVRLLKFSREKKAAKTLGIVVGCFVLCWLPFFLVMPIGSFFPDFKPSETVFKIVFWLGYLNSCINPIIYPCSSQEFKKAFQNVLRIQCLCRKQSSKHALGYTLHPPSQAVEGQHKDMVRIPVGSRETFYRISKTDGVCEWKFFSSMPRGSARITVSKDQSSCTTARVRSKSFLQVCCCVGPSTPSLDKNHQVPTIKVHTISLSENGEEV

Histamine H2 receptor = Histamine H2 receptor (Homo sapiens, UniProt P25021); assay: Binding affinity to human histamine H2 receptor
Heart = assay: Cardiotoxicity in rabbit heart assessed as induction of QT interval prolongation; type: toxicity, tissue-based, Oryctolagus cuniculus
Histamine H1 receptor [6] = molecular target: T3, Histamine H1 receptor (Homo sapiens, UniProt P35367); assay: Antagonist activity at human recombinant histamine H1 receptor expressed in intact CHO cells assessed as inhibition of histamine-induced cellular calcium mobilization at 100 nM after 30 mins by FLIPR assay; type: functional, cell-based; conditions: read-out: pA2 (converted)
Procedure, shortened: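 Intact CHO cells expressing recombinant human H1; Fluo-4AM calcium dye read on FLIPR. Histamine concentration-response curves run without or with antagonist at a single 100 nM, 30 min incubation. EC50 from four-parameter logistic fit; pA2 = log(DR-1) - log[B], DR being EC50 with antagonist over control EC50.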

[7] = Volume of distribution at steady state in CD rat at 3 mg/kg, po and 1 mg/kg, iv; type: ADME, organism-based; conditions: in vivo, read-out: Vdss; procedure, shortened: as §1
[8] = Ratio of drug level in brain to blood in CD rat at 1 mg/kg, iv; type: ADME, organism-based; set-up: dose 1 mg/kg, route intravenous; conditions: read-out: BBR
Cytochrome P450 1A2 = molecular target: T4, Cytochrome P450 1A2 (Homo sapiens, UniProt P05177); assay: Inhibition of CYP1A2; type: ADME
T4 sequence (P05177 whole entry): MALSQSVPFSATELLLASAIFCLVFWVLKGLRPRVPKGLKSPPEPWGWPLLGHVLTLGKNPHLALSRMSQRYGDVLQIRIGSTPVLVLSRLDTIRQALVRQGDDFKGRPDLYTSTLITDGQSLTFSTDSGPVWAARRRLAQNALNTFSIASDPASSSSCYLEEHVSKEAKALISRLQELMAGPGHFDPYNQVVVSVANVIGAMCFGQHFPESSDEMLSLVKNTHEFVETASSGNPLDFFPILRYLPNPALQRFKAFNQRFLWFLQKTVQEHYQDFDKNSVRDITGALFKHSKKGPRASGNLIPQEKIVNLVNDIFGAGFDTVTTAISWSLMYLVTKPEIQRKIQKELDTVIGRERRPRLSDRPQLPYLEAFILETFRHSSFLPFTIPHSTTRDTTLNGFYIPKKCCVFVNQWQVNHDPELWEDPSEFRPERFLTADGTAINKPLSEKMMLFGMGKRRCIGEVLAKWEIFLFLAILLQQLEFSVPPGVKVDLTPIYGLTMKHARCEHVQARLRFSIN

[9] = Half life in Beagle dog at 3 mg/kg, po and 1 mg/kg, iv; type: ADME, organism-based, Canis lupus familiaris; conditions: in vivo
Procedure, shortened: (§2)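 Male Beagle dogs (n = 3) dosed 3.0 mg/kg po and 1.0 mg/kg iv. Clearance, Vss, t1/2 and F are given with ranges, and clearance as % of liver blood flow. Unchanged drug excreted in urine was measured over 24 h.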

[10] = Unchanged drug level in Beagle dog urine at 3 mg/kg, po and 1 mg/kg, iv after 24 hrs; type: ADME, organism-based, Canis lupus familiaris; conditions: read-out: Activity; procedure, shortened: as §2
Histamine H1 receptor [11] = molecular target: T3, Histamine H1 receptor; assay: Antagonist activity at human recombinant histamine H1 receptor expressed in intact CHO cells assessed as inhibition of histamine-induced cellular calcium mobilization by FLIPR assay; type: functional, cell-based
Procedure, shortened: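 Human recombinant H1 receptor in intact CHO cells; inhibition of agonist-induced calcium mobilization read with Fluo-4AM in FLIPR. EC50 came from a four-parameter logistic fit, and pA2 = log(DR−1) − log[B], where DR is the EC50 ratio versus control.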

[12] = molecular target: T1, Voltage-gated inwardly rectifying potassium channel KCNH2; assay: Displacement of labeled dofetilide human ERG
Liver microsomes [13] = assay: Metabolic stability in rat liver microsomes; type: ADME, Microsome
Cytochrome P450 3A4 = Cytochrome P450 3A4 (Homo sapiens, UniProt P08684); assay: Inhibition of CYP3A4; type: ADME
[14] = Clearance in Beagle dog at 3 mg/kg, po and 1 mg/kg, iv; type: ADME, organism-based, Canis lupus familiaris; conditions: in vivo; procedure, shortened: as §2
[15] = Clearance in CD rat at 3 mg/kg, po and 1 mg/kg, iv; type: ADME, organism-based; conditions: in vivo; procedure, shortened: as §1
Liver = assay: Metabolic stability in dog liver microsomes; type: ADME, Canis lupus familiaris, Microsome
Rattus norvegicus = assay: Liver blood flow in CD rat at 3 mg/kg, po and 1 mg/kg, iv; type: ADME, organism-based; conditions: in vivo; procedure, shortened: as §1
Canis familiaris = assay: Liver blood flow in Beagle dog at 3 mg/kg, po and 1 mg/kg, iv; type: ADME, organism-based, Canis lupus familiaris; conditions: in vivo; procedure, shortened: as §2
[16] = Oral bioavailability in Beagle dog at 3 mg/kg; type: ADME, organism-based, Canis lupus familiaris; conditions: in vivo; procedure, shortened: as §2
Cytochrome P450 2C19 = Cytochrome P450 2C19 (Homo sapiens, UniProt P33261); assay: Inhibition of CYP2C19; type: ADME
[17] = Volume of distribution at steady state in Beagle dog at 3 mg/kg, po and 1 mg/kg, iv; type: ADME, organism-based, Canis lupus familiaris; conditions: in vivo, read-out: Vdss; procedure, shortened: as §2
Cavia porcellus [18] = assay: Antiallergic rhinitis activity in conscious guinea pig assessed as duration of inhibition of histamine-induced nasal congestion at 0.1 to 1 mg/ml administered intranasally; type: functional
Cytochrome P450 2C9 = Cytochrome P450 2C9 (Homo sapiens, UniProt P11712); assay: Inhibition of CYP2C9; type: ADME
[19] = molecular target: T5, Alpha-1B adrenergic receptor (Homo sapiens, UniProt P35368); assay: Binding affinity to human adrenergic Alpha-1B receptor expressed in rat intact fibroblasts
T5 sequence (P35368 whole entry): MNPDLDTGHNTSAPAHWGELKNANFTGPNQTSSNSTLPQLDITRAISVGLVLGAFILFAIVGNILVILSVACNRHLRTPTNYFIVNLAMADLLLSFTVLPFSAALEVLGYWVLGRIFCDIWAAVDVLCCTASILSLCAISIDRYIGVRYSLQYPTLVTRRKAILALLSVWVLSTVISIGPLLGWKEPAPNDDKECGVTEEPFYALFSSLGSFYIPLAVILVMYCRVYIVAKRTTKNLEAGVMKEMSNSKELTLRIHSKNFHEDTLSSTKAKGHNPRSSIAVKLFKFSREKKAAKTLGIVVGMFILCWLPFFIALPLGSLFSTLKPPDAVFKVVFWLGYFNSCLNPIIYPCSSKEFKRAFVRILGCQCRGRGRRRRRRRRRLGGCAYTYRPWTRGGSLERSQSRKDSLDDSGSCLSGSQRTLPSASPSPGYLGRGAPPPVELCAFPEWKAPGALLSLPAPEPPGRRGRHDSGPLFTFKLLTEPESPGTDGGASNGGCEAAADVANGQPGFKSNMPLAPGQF
Procedure, shortened: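 Plate-based calcium imaging in intact Rat1 fibroblasts expressing the human α1B adrenoceptor.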

[20] = Bioavailability in intranasally dosed human; type: ADME, organism-based; conditions: in vivo, inhaled or intranasal
[21] = Volume of distribution at steady state in Beagle dog at 2 mg/kg, po and 1 mg/kg, iv; type: ADME, organism-based, Canis lupus familiaris; conditions: in vivo, read-out: Vdss
[22] = Clearance in Beagle dog at 2 mg/kg, po and 1 mg/kg, iv; type: ADME, organism-based, Canis lupus familiaris; conditions: in vivo
Cavia porcellus [23] = assay: Antiallergic rhinitis activity in conscious guinea pig assessed as duration of inhibition of histamine-induced nasal congestion at 1 mg/ml administered intranasally; type: functional
[24] = Oral bioavailability in Beagle dog at 2 mg/kg; type: ADME, organism-based, Canis lupus familiaris; conditions: in vivo
Histamine H3 receptor = Histamine H3 receptor (Homo sapiens, UniProt Q9Y5N1); assay: Antagonist activity at human recombinant histamine H3 receptor expressed in CHO cells assessed as inhibition of histamine-induced GTP-gammaS binding; type: functional, cell-based
Procedure, shortened: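 Membranes from CHO cells transfected with cloned human H3 receptor; reduction of histamine-stimulated GTPγS binding, detected by scintillation proximity.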

[25] = Half life in Beagle dog at 2 mg/kg, po and 1 mg/kg, iv; type: ADME, organism-based, Canis lupus familiaris; conditions: in vivo
[26] = Solubility of the compound in phosphate buffered saline at pH 7.4; type: physicochemical
[27] = Lipophilicity, log D of the compound; type: physicochemical; conditions: octanol/water; read-out: logD

Chain of Cytochrome P450 2D6 (P10635 whole entry): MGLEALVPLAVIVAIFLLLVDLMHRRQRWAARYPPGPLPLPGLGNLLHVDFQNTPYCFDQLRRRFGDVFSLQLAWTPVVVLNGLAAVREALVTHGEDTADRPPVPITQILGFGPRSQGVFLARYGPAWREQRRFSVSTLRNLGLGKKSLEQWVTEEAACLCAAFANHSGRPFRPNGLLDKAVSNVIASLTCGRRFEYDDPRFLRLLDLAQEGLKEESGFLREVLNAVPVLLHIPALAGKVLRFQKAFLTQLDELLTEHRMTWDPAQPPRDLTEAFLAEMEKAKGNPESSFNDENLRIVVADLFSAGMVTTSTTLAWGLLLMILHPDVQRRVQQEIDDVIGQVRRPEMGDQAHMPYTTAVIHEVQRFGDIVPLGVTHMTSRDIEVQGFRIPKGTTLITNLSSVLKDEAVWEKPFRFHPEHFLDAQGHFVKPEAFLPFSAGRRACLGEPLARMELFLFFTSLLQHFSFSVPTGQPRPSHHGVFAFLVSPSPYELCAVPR
T3 sequence (P35367 whole entry): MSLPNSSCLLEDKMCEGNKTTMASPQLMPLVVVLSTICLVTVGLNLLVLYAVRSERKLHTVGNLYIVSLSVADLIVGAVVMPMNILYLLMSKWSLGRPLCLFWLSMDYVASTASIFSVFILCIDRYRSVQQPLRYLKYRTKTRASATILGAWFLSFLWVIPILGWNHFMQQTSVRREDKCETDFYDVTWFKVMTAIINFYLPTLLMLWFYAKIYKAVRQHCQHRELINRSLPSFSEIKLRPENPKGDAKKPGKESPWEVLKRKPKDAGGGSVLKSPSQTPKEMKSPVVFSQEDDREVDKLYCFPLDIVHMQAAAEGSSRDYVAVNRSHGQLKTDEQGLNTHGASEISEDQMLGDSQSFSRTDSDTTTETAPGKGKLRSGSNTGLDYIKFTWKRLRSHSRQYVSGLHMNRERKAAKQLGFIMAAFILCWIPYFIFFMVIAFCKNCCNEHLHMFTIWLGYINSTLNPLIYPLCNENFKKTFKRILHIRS
T1 sequence (Q12809 whole entry): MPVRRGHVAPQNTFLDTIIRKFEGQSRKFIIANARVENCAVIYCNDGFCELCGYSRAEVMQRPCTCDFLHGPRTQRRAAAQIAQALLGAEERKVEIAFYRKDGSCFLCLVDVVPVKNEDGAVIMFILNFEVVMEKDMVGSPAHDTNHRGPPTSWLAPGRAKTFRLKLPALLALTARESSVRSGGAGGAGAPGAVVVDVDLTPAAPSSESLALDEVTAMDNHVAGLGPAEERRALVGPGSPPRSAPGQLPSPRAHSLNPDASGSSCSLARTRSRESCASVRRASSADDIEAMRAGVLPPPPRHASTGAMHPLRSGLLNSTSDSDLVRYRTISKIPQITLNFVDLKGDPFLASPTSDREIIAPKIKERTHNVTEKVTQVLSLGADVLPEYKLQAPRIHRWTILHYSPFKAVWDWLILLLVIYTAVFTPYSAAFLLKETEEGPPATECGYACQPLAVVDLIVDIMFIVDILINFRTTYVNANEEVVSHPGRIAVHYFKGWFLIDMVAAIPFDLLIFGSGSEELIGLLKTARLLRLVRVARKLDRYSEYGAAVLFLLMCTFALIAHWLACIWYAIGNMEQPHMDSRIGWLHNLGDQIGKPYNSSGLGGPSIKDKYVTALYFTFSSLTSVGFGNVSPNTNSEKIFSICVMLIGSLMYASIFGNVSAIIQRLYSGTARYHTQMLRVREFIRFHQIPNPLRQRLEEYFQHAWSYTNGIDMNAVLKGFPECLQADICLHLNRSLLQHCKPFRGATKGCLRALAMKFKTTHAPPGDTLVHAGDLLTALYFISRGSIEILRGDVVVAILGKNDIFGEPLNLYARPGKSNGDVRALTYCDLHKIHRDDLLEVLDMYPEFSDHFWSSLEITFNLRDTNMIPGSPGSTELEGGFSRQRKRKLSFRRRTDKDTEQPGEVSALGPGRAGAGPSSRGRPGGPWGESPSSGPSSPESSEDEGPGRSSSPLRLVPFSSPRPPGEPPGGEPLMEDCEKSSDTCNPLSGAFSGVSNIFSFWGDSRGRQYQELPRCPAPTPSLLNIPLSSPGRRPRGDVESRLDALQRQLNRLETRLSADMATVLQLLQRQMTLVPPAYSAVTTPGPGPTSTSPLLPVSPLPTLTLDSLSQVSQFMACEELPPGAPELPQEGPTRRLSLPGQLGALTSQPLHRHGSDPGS
Chain of Cytochrome P450 3A4 (P08684 whole entry): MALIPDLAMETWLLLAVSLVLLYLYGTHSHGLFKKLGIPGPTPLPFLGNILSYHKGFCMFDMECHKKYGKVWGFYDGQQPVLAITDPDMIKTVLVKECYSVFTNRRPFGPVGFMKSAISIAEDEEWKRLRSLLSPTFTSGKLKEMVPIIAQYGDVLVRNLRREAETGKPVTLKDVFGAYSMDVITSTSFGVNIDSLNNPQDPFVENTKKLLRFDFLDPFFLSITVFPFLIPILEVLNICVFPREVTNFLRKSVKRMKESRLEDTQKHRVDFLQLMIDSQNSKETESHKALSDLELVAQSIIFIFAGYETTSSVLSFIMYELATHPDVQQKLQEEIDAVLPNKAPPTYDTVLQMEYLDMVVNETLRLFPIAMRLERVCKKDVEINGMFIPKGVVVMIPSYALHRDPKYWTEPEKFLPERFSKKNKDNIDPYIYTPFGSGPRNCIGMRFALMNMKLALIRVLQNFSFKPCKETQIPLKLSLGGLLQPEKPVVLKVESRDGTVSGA
Chain of Histamine H2 receptor (P25021 whole entry): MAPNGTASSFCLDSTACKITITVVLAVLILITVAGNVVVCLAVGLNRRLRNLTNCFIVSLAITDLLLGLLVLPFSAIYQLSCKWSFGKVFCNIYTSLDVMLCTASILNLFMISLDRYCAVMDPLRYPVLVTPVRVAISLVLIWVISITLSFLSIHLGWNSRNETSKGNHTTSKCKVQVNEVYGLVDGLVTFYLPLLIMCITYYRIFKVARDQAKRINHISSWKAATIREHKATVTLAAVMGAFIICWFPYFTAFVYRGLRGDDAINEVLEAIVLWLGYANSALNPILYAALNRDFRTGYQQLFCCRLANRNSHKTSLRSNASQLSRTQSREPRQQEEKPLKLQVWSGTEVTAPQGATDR
Chain of Cytochrome P450 2C19 (P33261 whole entry): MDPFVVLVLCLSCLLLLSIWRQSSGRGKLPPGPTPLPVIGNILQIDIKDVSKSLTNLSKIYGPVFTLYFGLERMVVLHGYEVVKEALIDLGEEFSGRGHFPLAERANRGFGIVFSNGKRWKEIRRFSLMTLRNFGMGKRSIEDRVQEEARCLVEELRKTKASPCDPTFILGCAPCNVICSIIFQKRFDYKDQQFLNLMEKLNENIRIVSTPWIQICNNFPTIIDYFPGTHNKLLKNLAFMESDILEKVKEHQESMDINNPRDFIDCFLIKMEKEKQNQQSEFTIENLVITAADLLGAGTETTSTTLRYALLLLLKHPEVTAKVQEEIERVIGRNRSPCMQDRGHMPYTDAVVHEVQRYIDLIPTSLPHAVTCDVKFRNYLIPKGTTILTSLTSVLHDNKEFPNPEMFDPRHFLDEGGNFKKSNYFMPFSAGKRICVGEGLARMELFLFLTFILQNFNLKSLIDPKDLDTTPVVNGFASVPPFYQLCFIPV
Chain of Histamine H3 receptor (Q9Y5N1 whole entry): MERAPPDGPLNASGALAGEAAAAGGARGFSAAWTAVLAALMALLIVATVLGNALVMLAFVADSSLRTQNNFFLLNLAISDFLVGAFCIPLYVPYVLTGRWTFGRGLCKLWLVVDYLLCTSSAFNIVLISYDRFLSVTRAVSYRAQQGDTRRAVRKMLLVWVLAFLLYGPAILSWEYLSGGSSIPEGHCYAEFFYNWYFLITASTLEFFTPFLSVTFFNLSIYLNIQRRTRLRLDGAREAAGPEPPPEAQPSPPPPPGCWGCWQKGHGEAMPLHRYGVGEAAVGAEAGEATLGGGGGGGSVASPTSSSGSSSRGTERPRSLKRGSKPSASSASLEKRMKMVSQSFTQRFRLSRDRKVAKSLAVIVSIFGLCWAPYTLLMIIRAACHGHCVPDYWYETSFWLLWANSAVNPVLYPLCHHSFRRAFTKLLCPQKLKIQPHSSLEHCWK
Chain of Histamine H4 receptor (Q9H3N8 whole entry): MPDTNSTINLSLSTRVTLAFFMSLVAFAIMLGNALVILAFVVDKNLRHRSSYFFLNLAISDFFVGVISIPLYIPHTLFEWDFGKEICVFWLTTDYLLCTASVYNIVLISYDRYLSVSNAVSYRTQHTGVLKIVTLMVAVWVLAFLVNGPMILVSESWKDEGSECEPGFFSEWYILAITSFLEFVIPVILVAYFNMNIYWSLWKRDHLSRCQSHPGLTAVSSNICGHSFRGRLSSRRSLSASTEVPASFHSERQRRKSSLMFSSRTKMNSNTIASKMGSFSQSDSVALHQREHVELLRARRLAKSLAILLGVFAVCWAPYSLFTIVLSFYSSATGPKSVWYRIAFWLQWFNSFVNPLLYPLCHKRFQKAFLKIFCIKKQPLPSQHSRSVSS
Chain of Cytochrome P450 2C9 (P11712 whole entry): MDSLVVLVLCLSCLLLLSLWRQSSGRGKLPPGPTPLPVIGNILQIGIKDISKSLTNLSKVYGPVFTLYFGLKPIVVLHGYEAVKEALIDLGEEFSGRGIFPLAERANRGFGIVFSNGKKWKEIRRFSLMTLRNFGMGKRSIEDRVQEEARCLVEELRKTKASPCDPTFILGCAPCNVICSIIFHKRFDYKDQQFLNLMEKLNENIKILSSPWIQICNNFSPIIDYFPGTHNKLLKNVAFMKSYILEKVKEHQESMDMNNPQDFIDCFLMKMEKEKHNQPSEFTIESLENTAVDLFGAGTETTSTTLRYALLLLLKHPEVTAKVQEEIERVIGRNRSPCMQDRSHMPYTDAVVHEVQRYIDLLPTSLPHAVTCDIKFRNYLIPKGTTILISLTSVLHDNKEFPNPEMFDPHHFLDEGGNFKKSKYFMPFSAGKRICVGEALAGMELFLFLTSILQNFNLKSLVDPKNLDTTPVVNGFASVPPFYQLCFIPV

`O=c1c2ccccc2c(Cc2ccc(Cl)cc2)nn1C[C@H]1CCCN1CCCCc1ccc(OCCCN2CCCCCC2)cc1` [GSK-1004723] gave an IC50 (Cytochrome P450 2D6) of 40 nM, a half-life [1] of 2.2 h and an IC50 (Histamine H4 receptor) of 10000 nM. For the same compound, the bioavailability [2] was 4%, the Stability (Liver microsomes [3]) was “Stable” and the Stability (Hepatocyte) was “Unstable”. For the same compound, the “inhibition (INH)” value [4] was “Active”, the Ki [5] was 39.8 nM and the IC50 (Histamine H2 receptor) was 10000 nM. The Activity (Heart) was “Non-toxic”, the Kb (Histamine H1 receptor [6]) was 0.794 nM and the Vd [7] was 3.9 L/kg. The Kp [8] was 0.6, the IC50 (Cytochrome P450 1A2) was > 3000 nM and the half-life [9] was 9.4 h. For the same compound, the dose excreted at 24 h [10] was < 1%, the Ki (Histamine H1 receptor [11]) was 10 nM and the IC50 [12] was 50.1 nM. The Stability (Liver microsomes [13]) was “Stable”, the IC50 (Cytochrome P450 3A4) was 300 nM and the clearance [14] was 27 mL/min/kg. For the same compound, the clearance [15] was 30 mL/min/kg, the Stability (Liver) was “Stable” and the LBF (Rattus norvegicus) was 35%. For the same compound, the LBF (Canis familiaris) was 87%, the bioavailability [16] was 19% and the IC50 (Cytochrome P450 2C19) was > 3000 nM. The Vd [17] was 22 L/kg, the Time (Cavia porcellus [18]) was 72 h and the IC50 (Cytochrome P450 2C9) was > 3000 nM. The Ki [19] was 31.6 nM.

`CN1CCCC(n2nc(Cc3ccc(Cl)cc3)c3ccccc3c2=O)CC1` (racemic) [AZELASTINE] gave a bioavailability [20] of 40%, an IC50 (Cytochrome P450 2D6) of 1000 nM and a half-life [1] of 1 h. It also gave a bioavailability [2] of 7%, a Vd [21] of 4.9 L/kg and a Ki [5] of 50.1 nM. The clearance [22] was 22 mL/min/kg, the Vd [7] was 1.8 L/kg and the Kp [8] was 7.5. For the same compound, the Time (Cavia porcellus [23]) was <24 h, the bioavailability [24] was 46% and the Ki (Histamine H3 receptor) was 158 nM. The half-life [25] was 3.2 h, the clearance [15] was 35 mL/min/kg and the LBF (Rattus norvegicus) was 41%. It also gave a Ki [19] of 50.1 nM.

Compound `CN1CCCC(n2nc(Cc3ccc(Cl)cc3)c3ccccc3c2=O)CC1.Cl` (racemic) [AZELASTINE HYDROCHLORIDE] has a solubility [26] of 144 µg/mL and a logD [27] of 2.25.
